ChEMBL document CHEMBL1155847, “Novel indoline-based acyl-CoA:cholesterol acyltransferase inhibitor with antiperoxidative activity: improvement of physicochemical properties and biological activities by introduction of carboxylic acid” (J Med Chem, 2008)
Values after ≈ are worked out from the molar mass of the structure shown. Active and inactive are the calls of the source. No cut-off for these calls is given here.

Columns and labels:
[1] = Distribution coefficient, log D at pH 7.0; assay type: physicochemical; conditions: octanol/water
Summary of the method: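 5 mg of compound in 5 mL octanol shaken 30 min at room temperature with 5 mL 1/15 M potassium phosphate buffer pH 7.0, then centrifuged. Both phases quantified by HPLC. log D taken as log of the octanol/buffer concentration ratio.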

[2] = Solubility in water at pH 7.0; assay type: physicochemical
Summary of the method: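 6 mg of compound shaken 30 min at room temperature in 3 mL 1/15 M potassium phosphate buffer pH 7.0, centrifuged and filtered (0.45 µm). Filtrate concentration by HPLC.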

[3] = target: T1, Sterol O-acyltransferase 1 (Homo sapiens, UniProt P35610); assay: Inhibition of ACAT-mediated esterified cholesterol accumulation in human THP1 cells exposed to acetyl-LDL during differentiation assessed as effect on foam cell formation; assay type: cell-based, THP-1
T1 sequence (P35610 whole entry): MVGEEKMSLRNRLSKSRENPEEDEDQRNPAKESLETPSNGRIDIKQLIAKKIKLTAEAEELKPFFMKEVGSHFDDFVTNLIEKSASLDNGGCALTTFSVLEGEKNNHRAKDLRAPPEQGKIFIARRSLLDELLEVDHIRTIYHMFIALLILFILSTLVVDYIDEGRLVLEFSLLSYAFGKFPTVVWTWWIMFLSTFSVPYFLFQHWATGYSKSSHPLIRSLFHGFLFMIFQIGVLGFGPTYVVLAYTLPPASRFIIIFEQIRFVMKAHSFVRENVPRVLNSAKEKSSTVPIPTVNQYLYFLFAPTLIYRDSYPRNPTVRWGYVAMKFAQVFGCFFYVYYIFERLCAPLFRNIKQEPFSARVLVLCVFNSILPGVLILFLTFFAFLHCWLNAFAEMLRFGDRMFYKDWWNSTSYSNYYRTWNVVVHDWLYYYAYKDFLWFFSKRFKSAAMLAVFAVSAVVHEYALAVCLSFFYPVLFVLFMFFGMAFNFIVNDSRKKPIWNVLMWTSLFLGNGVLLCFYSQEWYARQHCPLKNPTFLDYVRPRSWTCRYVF

[4] = target: T2, Acyl-CoA:cholesterol acyltransferase (Oryctolagus cuniculus, UniProt Q95214); assay: Inhibition of normocholesterolemic rabbit liver ACAT
T2 sequence (Q95214 whole entry): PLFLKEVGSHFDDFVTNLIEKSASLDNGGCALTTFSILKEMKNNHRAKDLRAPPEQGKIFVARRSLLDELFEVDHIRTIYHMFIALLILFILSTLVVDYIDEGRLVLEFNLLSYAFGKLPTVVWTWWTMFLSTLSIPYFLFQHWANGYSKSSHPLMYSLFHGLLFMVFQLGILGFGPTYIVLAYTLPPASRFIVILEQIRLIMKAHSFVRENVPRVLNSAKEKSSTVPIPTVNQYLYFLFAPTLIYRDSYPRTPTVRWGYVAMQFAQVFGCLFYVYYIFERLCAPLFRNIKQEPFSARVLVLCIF
Summary of the method: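 Liver from normocholesterolemic male Japanese White rabbits homogenized in sucrose/phosphate/EDTA/dithioerythritol buffer pH 7.4. Microsomes collected by 12000g then 105000g spins. Then 30 nmol [1-¹⁴C]oleoyl-CoA added, 20 min at 37 °C. Cholesteryl ester extracted and separated by TLC.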

Brain = assay: Antiperoxidative activity in Sprague-Dawley rat brain assessed as inhibition of malonaldehyde level; assay type: functional, tissue-based
Summary of the method: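 Cerebral cortex from male SD rats (6 weeks) homogenized in ice-cold 50 mM PBS pH 7.4, spun 1300g. Supernatant incubated 37 °C, 30 min with vehicle or compound. Stopped with 20% TCA; thiobarbituric acid reaction at 100 °C, 15 min; MDA read at 532 nm, less pre-assay MDA. Duplicate assay, n = 2.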

[5] = AUC in Sprague-Dawley rat at 10 mg/kg, po; assay type: ADME, organism-based; parameters: dose 10 mg/kg, route oral; conditions: plasma
Summary of the method: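 Male SD rats, 6-7 weeks, fasted overnight, n = 3; single oral 10 mg/kg dose suspended in 5% arabic gum. Jugular-vein heparinized blood at 0.5, 1, 3, 5, 8, 24 h; plasma free-form compound by HPLC. AUC taken over 24 h.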

[6] = target: Phosphatidylcholine-sterol acyltransferase (Rattus norvegicus) (UniProt P18424); assay: Inhibition of rat LCAT up to 10 uM
Sequence of Phosphatidylcholine-sterol acyltransferase (Rattus norvegicus) (P18424 whole entry, looked up): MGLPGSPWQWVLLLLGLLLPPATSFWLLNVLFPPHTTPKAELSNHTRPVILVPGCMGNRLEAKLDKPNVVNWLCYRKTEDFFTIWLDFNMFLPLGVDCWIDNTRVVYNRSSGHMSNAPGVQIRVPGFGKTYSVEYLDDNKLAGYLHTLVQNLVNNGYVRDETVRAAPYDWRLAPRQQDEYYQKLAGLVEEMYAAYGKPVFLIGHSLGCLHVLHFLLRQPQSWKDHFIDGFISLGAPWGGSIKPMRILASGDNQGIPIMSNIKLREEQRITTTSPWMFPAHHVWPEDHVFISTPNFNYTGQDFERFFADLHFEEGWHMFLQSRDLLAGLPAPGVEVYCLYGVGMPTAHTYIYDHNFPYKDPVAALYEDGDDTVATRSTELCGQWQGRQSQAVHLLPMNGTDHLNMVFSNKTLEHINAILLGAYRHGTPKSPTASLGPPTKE

Compound | logD [1] | solubility [2] | IC50 [3] | IC50 [4] | IC50 (Brain) | AUC [5] | Activity [6]
CCCCCCCCN1CC(CCC(=O)O)c2c(C)cc(C)c(NC(=O)C(C)(C)C)c21.Cl (stereo not given) | 3.5 | 355 µg/mL |  |  |  |  | 
CC(C)c1cc(C(C)C)c(CC(=O)NS(=O)(=O)Oc2c(C(C)C)cccc2C(C)C)c(C(C)C)c1 [AVASIMIBE] |  |  | 1.5 µM | 7.6 µM |  |  | 
CCCCCCCCN1CC(CCC(=O)O)c2c(C)cc(C)c(NC(=O)C(C)(C)C)c21 (stereo not given) |  |  | 3.6 µM | 5 µM | 4.2 µM | 1700 ng·h/mL | 
CCCCCCCCN1CCc2c(C)cc(C)c(NC(=O)C(C)(C)CCC(=O)O)c21.Cl | 3 | 401 µg/mL |  |  |  |  | 
CCCCCCCCN1CCc2c(C)c(Cc3nnn[nH]3)c(C)c(NC(=O)C(C)(C)C)c21 | 3.7 | 66 µg/mL (≈ 150 µM) | > 10 µM | > 10 µM | 1.7 µM | 6600 ng·h/mL | 

Next, values leading:

logD [1] | solubility [2] | IC50 [3] | IC50 [4] | IC50 (Brain) | AUC [5] | Activity [6] | Compound
2.9 | 1450 µg/mL |  |  |  |  |  | CCCCCCCCN1CCc2c(C)c(CC(=O)O)c(C)c(NC(=O)C(C)(C)C)c21.CCCCCCCCN1CCc2c(C)c(CC(=O)O)c(C)c(NC(=O)C(C)(C)C)c21.O=S(=O)(O)O [PACTIMIBE SULFATE]
 |  |  |  |  |  | inactive | CCCCCCCCN1CCc2c(C)c(CC(=O)O)c(C)c(NC(=O)C(C)(C)C)c21
 |  |  |  | 4.2 µM |  |  | CCCCCCCCN1CCc2c(C)c(CN)c(C)c(NC(=O)C(C)(C)C)c21
